Measured values reported in the RNAGym collection of RNA variant scans (doi:10.1126/science.aae0568).
This sample holds only a part of the variants without activity.

B1: tRNA (parent)
chain: GUUCCGUUGGCGUAAUGGUAACGCGUCUCCCUCCUAAGGAGAAGACUGCGGGUUCGAGUCCCGUACGGAACG

Variants of: B1
Experiment: yeast fitness relative to wild type (ratio to wild type); higher = fitter; tRNA-Arg(CCU), competitive growth, 37 C, YPD
How it was run: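 The tRNA-Arg(CCU) gene variants were made by chemical synthesis with a 3% per-site mutation rate at 69 sites and inserted at the native genomic locus of Saccharomyces cerevisiae. After pooling, the strains were competed in YPD at 37°C for 24 hours in six parallel replicates. Gene amplicons from the start population and each end population were read by 100-nucleotide paired-end sequencing, and Darwinian fitness relative to wild type was taken from genotype frequency changes. Genotypes needed ≥ 100 starting reads, and estimates < 0.5 were set to 0.5.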

| Variant | yeast fitness |
| --- | --- |
| C11G A37C G51A G67A | ≤ 0.5 |
| C11G C30U A45G A57U C62U | ≤ 0.5 |
| C11G C30G A37U G41A U53C A69U | 0.516 |
| C11G C34A A36U C60A | ≤ 0.5 |
| C11G A40C C61U | ≤ 0.5 |
| C11G C27A C66A | ≤ 0.5 |
| C11G C34G A36C | ≤ 0.5 |
| C11G A36U A45U G51C C55U | ≤ 0.5 |
| C11G C24G A42U | ≤ 0.5 |
| C11G C29U C61A A65C | ≤ 0.5 |
| C11G C61G C62G | ≤ 0.5 |
| C11G A42U A43C C55A C66U | ≤ 0.5 |
| C11G C46U C62U | ≤ 0.5 |
| C11G C29U C30U U54A | ≤ 0.5 |
| C11G C66G G68C | ≤ 0.5 |
| C11G C22U A40G C55G C61G | ≤ 0.5 |
| C11G C34U G44C G50C U53C | ≤ 0.5 |
| C11G G23A G38A G39C G50A G56C | 0.613 |
| C11G G25A C27U | 0.687 |
| C11G U13G C61U | ≤ 0.5 |
| C11G C22G C24U G50C | ≤ 0.5 |

| Variant | yeast fitness |
| --- | --- |
| C11G G50A C66G | ≤ 0.5 |
| C11G C24A C66U | ≤ 0.5 |
| C11G A37C | 0.606 |
| C11G C27G C29G C34U | 0.599 |
| C11G C61U | 0.656 |
| C11G C61A | 0.546 |
| C11G C61G | 0.705 |
| C11G G12C A20C C24G G39C C60A | ≤ 0.5 |
| C11G G56C G67U | ≤ 0.5 |
| C11G C30G C34A A37C C46U | ≤ 0.5 |
| C11G A43U U47A A65U G67C | ≤ 0.5 |
| C11G A36U C66U | ≤ 0.5 |
| C11G C22A | 0.608 |
| C11G C22G | 0.675 |
| C11G C22U | 0.653 |
| C11G C34G A37U | ≤ 0.5 |
| C11G G68A A69G | ≤ 0.5 |
| C11G C24G G44C | ≤ 0.5 |
| C11G C34A A36U G48A G52C C60A C62U | ≤ 0.5 |
| C11G C30U G39A A45C C49U | 0.614 |
| C11G G17A C22U C27U C33G | ≤ 0.5 |

| Variant | yeast fitness |
| --- | --- |
| C11G C29A A43C | 0.572 |
| C11G C24U G48A G67U A69C | ≤ 0.5 |
| C11G A42C A57U | 0.564 |
| C11G G63A | 0.605 |
| C11G G63C | 0.543 |
| C11G C61G A69U | ≤ 0.5 |
| C11G G23C A36G A37G A70G | 0.55 |
| C11G A37C A42G | ≤ 0.5 |
| C11G G25A C30U A37C C46U | 0.568 |
| C11G C24U A42U A43U C66U | ≤ 0.5 |
| C11G A21U A36U | ≤ 0.5 |
| C11G C55U C61A | 0.546 |
| C11G C22A C31U A42G | 0.659 |
| C11G A57C | 0.571 |
| C11G C55A G63A | 0.553 |
| C11G G23C U35G G39C G50C C66A | ≤ 0.5 |
| C11G C24U C34G | ≤ 0.5 |
| C11G A36U A37U C55U | ≤ 0.5 |
| C11G G12A C31G A69U | ≤ 0.5 |
| C11G C33A G50C | ≤ 0.5 |
| C11G C33G C62G | ≤ 0.5 |

| Variant | yeast fitness |
| --- | --- |
| C11G C22U A70U | ≤ 0.5 |
| C11G G12A A42U | ≤ 0.5 |
| C11G C29G C31G A37U | 0.674 |
| C11G A36U | ≤ 0.5 |
| C11G A36G | 0.692 |
| C11G A40G | 0.567 |
| C11G C31U U35A A37G A40C U47C U64G | ≤ 0.5 |
| C11G C27U A43C C61G | ≤ 0.5 |
| C11G G38A C61G | ≤ 0.5 |
| C11G C62U C66U | ≤ 0.5 |
| C11G C29G A40G G41A C49A C62G | 0.751 |
| C11G C33U U59C | 0.66 |
| C11G A45G | 0.636 |
| C11G C29G C31G U54C U64A | ≤ 0.5 |
| C11G C31U A42U A70U | ≤ 0.5 |
| C11G C22A C27G C31U U59A | 0.569 |
| C11G G23A C46A G68U | 0.566 |
| C11G G58C | 0.589 |
| C11G C24U G48C | 0.541 |
| C11G G17C C29U G51A C62U A69C | ≤ 0.5 |
